Published values gathered from unrelated publications.
Lines come from different studies, so protocols differ.
Target: Rho-associated protein kinase 2 (ROCK2, Homo sapiens, UniProt O75116)

SMILES | read-out | technique | concentration | remaining binding
O=C(N[C@H]1CCCCC/C=C\C2C[C@@]2(C(=O)O)NC(=O)[C@@H]2C[C@@H](Oc3ccncc3)CN2C1=O)OC1CCCC1 (stereo partly drawn) | binding | competition with immobilised ligand | 1 µM | 100%
C=CC(=O)N1CCC(C(=O)NCC(=O)N2CCN(c3nc(-c4cnc(N)nc4C(F)F)nc(N4CCOCC4)n3)CC2)CC1 | binding | competition with immobilised ligand | 1 µM | 90%
CN(CCCC(F)(F)F)c1nccc(-c2cnn3ncccc23)n1 | binding |  | 1 µM | 100%
CC(=O)N1CCC(c2ccc(C(=O)NC(=N)N)cc2C(F)(F)F)CC1 | cell-free assay | competition with immobilised ligand | 1 µM | 100%
N#Cc1ccccc1CSc1nnc2c(n1)[nH]c1ccccc12 | binding | competition with immobilised ligand | 10 µM | 80%
C[C@@H]1CCN(c2nccc(-c3cnn4ncccc34)n2)C1 | binding |  | 1 µM | 98%
C[C@@H]1CN(c2ccc3ncc(-c4ccc5[nH]nc(C6CC6)c5c4)n3n2)C[C@H](C)O1 | binding | competition with immobilised ligand | 50 nM | 69%
CC(C)(C)c1ccc(-c2nc(CBr)nn2-c2cccc(O)c2)cc1 | cell-free assay | competition with immobilised ligand | 10 µM | 58%
COCCOc1nc(-c2ccc(Cl)nc2)nc2c1CN(C(=O)c1ncn3ccccc13)CC2 | cell-free assay | competition with immobilised ligand | 0.1 µM | 76%
C[C@@H](c1ccc(-n2cnc3c(N)ncnc32)cc1)N1CCc2nn(C)c(Cc3ccccc3)c2C1=O | binding | competition with immobilised ligand | 0.1 µM | 77%
c1cnn2ncc(-c3ccnc(N4CCC45COC5)n3)c2c1 | binding |  | 1 µM | 70%
c1cncc(-c2cccc(Nc3nccc(NC4CCCCC4)n3)c2)c1 | binding | competition with immobilised ligand | 10 µM | 25%
CN1CCN(c2cnc3c(C4CCN(C(=O)c5ccc(OC(F)(F)F)cc5N)CC4)ncnc3c2)CC1 | cell-free assay | competition with immobilised ligand | 1 µM | 100%
O=C(c1ccc(Nc2ncc(Cl)c(-c3cc4ccccc4s3)n2)cc1)N1CCC(N2CCCC2)CC1 | binding | competition with immobilised ligand | 1 µM | 7.2%
COc1cnc(Nc2cccc(S(N)(=O)=O)c2)nc1N1CCN(c2ccccc2)CC1 | binding | competition with immobilised ligand | 1 µM | 90%
O=C(NCCCN1CCOCC1)c1ccc(Nc2nccc(-c3cc4ccccc4s3)n2)cc1 | binding | competition with immobilised ligand | 1 µM | 46%
C[C@H](c1cccc(C#N)c1)n1cc(Cl)cc(C(N)=O)c1=N | cell-free assay | competition with immobilised ligand | 1 µM | 94%
COc1ccnn2ncc(-c3ccnc(N(C)C)n3)c12 | binding |  | 1 µM | 100%
Cn1cc(Cl)c2c(Oc3c(F)cc(Nc4cc(Cl)nc(N)n4)cc3F)ccnc21 | cell-free assay | competition with immobilised ligand | 0.1 µM | 83%
N[C@@H]1CCN(c2nccc(-c3cnn4ncccc34)n2)C1 | binding |  | 1 µM | 100%
Cc1cnc(Nc2ccc(C(=O)N3CCC(N4CCCC4)CC3)cc2)nc1-c1cc2ccccc2s1 | binding | competition with immobilised ligand | 1 µM | 11%
CC1=C(C#N)C(c2ccc3c(c2)c(NC(=O)c2ccccc2C)nn3C)C(C#N)=C(C)N1 | cell-free assay | competition with immobilised ligand | 1 µM | 93%
CN(C)c1nccc(-c2cnc3ncccn23)n1 | binding |  | 1 µM | 100%
O=C(NCC1CCOCC1)c1n[nH]cc1NC(=O)c1c(F)cccc1F | binding | competition with immobilised ligand | 1 µM | 64%
